Measured values: ChEMBL document CHEMBL3046326, “Screening of dialkoxybenzenes and disubstituted cyclopentene derivatives against the cabbage looper, Trichoplusia ni, for the discovery of new feeding and oviposition deterrents” (J Agric Food Chem, 2007)

What was measured:
Trichoplusia ni [1] = test: Feeding deterrent activity against freshly molted third-instar larval stage of Trichoplusia ni (cabbage looper), Trichoplusia ni at 50 ug/cm'2 after 3 to 5 hr by leaf disk choice bioassay; type: functional
How it was run: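 Leaf disk choice with freshly molted third instar larvae starved 4–5 h. One disk was painted on each side with 10 µL solution giving 50 µg/cm², the other with carrier solvent. Twenty-five larvae per treatment, stopped at ~50% control disk consumption (3–5 h). Deterrence = [(C − T)/(C + T)] × 100 from consumed areas; mean ± SE, Tukey's test p < 0.05.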

Trichoplusia ni [2] = test: Toxicity against third-instar larval stage of Trichoplusia ni (cabbage looper) assessed as mortality measured after 24 hr by contact toxicity bioassay; type: functional
How it was run: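 Third-instar larvae were hand-sprayed directly with test solutions in filter-paper-lined Petri dishes, then moved to dishes holding a small piece of artificial diet. Mortality was recorded at 24 h.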

Trichoplusia ni [3] = test: Oviposition deterrent activity against adult female Trichoplusia ni (cabbage looper) moths introduced along with male moths into oviposition cage containing compound pretreated cabbage leaves assessed as eggs laying on the leaf disks at 0.25% after 48 hr by oviposition choice bioassay; type: functional
How it was run: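 Choice test with moths from larvae reared on normal diet from neonate to pupation. Pupae were sexed and held separately until emergence. Cabbage leaves were treated with test substance at 0.25% or left as control, and eggs per leaf were counted after 48 h. ODI = [(C − T)/(C + T)] × 100 from egg numbers on control and treated leaves.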

Trichoplusia ni [4] = test: Toxicity against third-instar larval stage of Trichoplusia ni (cabbage looper) assessed as mortality at 0.25% measured after 24 hr by contact toxicity bioassay; type: functional
How it was run: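 Third-instar larvae were sprayed directly with test solution at 0.25% in filter-paper-lined Petri dishes. They were then moved to dishes holding a small piece of artificial diet. Mortality was scored 24 h after spraying. The test applied only to compounds giving >50% feeding deterrence at 50 µg/cm².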

Trichoplusia ni [5] = test: Feeding deterrent activity against freshly molted third-instar larval stage of Trichoplusia ni (cabbage looper) after 3 to 5 hr by leaf disk choice bioassay; type: functional, organism-based
How it was run: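 Choice test: freshly molted third instar larvae, starved 4–5 h, offered two leaf disks, one painted on each side with 10 µL test solution and one with carrier solvent only. Twenty-five larvae per treatment. Ended when ~50% of the control disk was eaten (normally 3–5 h). Consumed areas measured. DC50 derived by linear regression of at least four concentrations (3.12–25 µg/cm²).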

Helicoverpa zea = test: Larvicidal activity against Helicoverpa zea (corn earworm) assessed as growth inhibition at 3 mM/kg relative to control by chronic feeding bioassay; type: functional; details: read-out: GI

Row | SMILES | Activity (Trichoplusia ni [1]) [%] | LC50 (Trichoplusia ni [2]) [%] | Activity (Trichoplusia ni [3]) [%] | mortality (Trichoplusia ni [4]) [%] | DC50 (Trichoplusia ni [5]) [microg/cm2] | inhibition of growth at 3000 µM (Helicoverpa zea) [%]
1 | CCOc1ccc(OCC)cc1 [1,4-DIETHOXYBENZENE] | 80.8 | 0.03 | 74.7 | 100 | 25.9 | –
2 | CCCCCOc1ccc(OCC)cc1 [1-ethoxy-4-pentoxybenzene] | 90.7 | 0.03 | 56.6 | 96.8 | 23.4 | –
3 | CCOc1ccc(OC)cc1 [1-methoxy-4-ethoxybenzene] | 80.2 | 0.03 | 6 | 23.3 | 34.6 | –
4 | CCCCCOc1cccc(OCCC)c1 [1-propoxy-3-pentoxybenzene] | 98 | – | 2.7 | 50 | 21.5 | –
5 | CCCCCOc1ccc(OCCC)cc1 [1-propoxy-4-pentoxybenzene] | 53.4 | – | 9.6 | 53.1 | 39.7 | –
6 | CCCOc1cccc(OCCC(C)C)c1 [3-PROPOXY-1-ISOPENTOXYBENZENE] | 82.6 | – | 35.7 | 20.8 | 19.8 | –
7 | CCCOc1ccc(OCC)cc1 [4-ETHOXY-1-PROPOXYBENZENE] | 53.4 | 0.03 | 56.6 | 96.8 | 23.4 | –
8 | C=C1C(=O)O[C@@H]2[C@H]1CC[C@H](C)[C@]1(O)C=CC(=O)[C@@]21C [PARTHENIN] | – | – | – | – | – | 59
